According to article PMC7511286 (European Journal of Drug Metabolism and Pharmacokinetics, 2020):

Tests used:
[1] = MAD study: safety and tolerability; format: in vivo, human; settings: for TEAE Hemoglobinuria: subjects having the event: based solely on a positive dip stick test
In short: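 Healthy males aged 18–55 took oral tablets. Treatment-emergent AEs were recorded by clinical evaluation. Vital signs (blood pressure, pulse), 12-lead and Holter ECG, physical examination, and urine and plasma laboratory tests were also assessed. AEs of special interest were hematuria and retroperitoneal colicky pain with suspected or confirmed nephrolithiasis. Subjects were hospitalized around dosing.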

[2] = Preliminary two-compartment population pharmacokinetic model on SAD and MAD data; format: in vivo, human
In short: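 A two-compartment model with first-order absorption, inter-compartmental transfer and elimination was fitted to plasma concentrations. Data were fasted single-dose and multiple-dose only; fed and pre-dosing data were excluded and MAD outliers kept. Parameters were ka, V1/F, V2/F, CL/F and Q/F, with k10, k12 and k21 derived from clearance/volume. Values below LLOQ (0.1 μg/ml) were left-censored. No covariate testing.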

[3] = base model, inter-individual variability

COc1cccc(-c2ccc(NC(=O)C3=C(C(=O)O)CCC3)c(F)c2)c1 [IMU-838, vidofludimus calcium]
TEAE Abdominal pain upper: number of events ([1]; 25 mg (initiation dose), n = 8): 1
TEAE Abdominal pain upper: subjects having the event ([1]; 25 mg (initiation dose), n = 8): 1 (12.5) N (%)
TEAE Atrioventricular block first degree: number of events ([1]; 25 mg (initiation dose), n = 8): 1
TEAE Atrioventricular block first degree: subjects having the event ([1]; 25 mg (initiation dose), n = 8): 1 (12.5) N (%)
TEAE Diarrhea: subjects having the event ([1]; 25 mg (initiation dose), n = 8): 1 (12.5) N (%)
TEAE Nasopharyngitis: subjects having the event ([1]; 25 mg (initiation dose), n = 8): 1 (12.5) N (%)
TEAEs Cardiac disorders Total: number of events ([1]; 25 mg (initiation dose), n = 8): 1
TEAEs Cardiac disorders Total: subjects having the event ([1]; 25 mg (initiation dose), n = 8): 1 (12.5) N (%)
TEAEs Gastrointestinal disorders Total: number of events ([1]; 25 mg (initiation dose), n = 8): 2
TEAEs Gastrointestinal disorders Total: subjects having the event ([1]; 25 mg (initiation dose), n = 8): 1 (12.5) N (%)
TEAEs Infections and infestations Total: number of events ([1]; 25 mg (initiation dose), n = 8): 1
TEAEs Infections and infestations Total: subjects having the event ([1]; 25 mg (initiation dose), n = 8): 1 (12.5) N (%)
TEAEs Total: number of events ([1]; 25 mg (initiation dose), n = 8): 4
TEAEs Total: subjects having the event ([1]; 25 mg (initiation dose), n = 8): 3 (37.5) N (%)
number of drug-related TEAEs ([1]; 30 mg once daily): 18
TEAE Abdominal pain: number of events ([1]; 30 mg, n = 12): 1
TEAE Abdominal pain: subjects having the event ([1]; 30 mg, n = 12): 1 (8.3) N (%)
TEAE Feces soft: number of events ([1]; 30 mg, n = 12): 2
TEAE Feces soft: subjects having the event ([1]; 30 mg, n = 12): 2 (16.7) N (%)
TEAE Flatulence: subjects having the event ([1]; 30 mg, n = 12): 6 (50.0) N (%)
TEAE Gamma–glutamyl transferase increased: number of events ([1]; 30 mg, n = 12): 2
TEAE Gamma–glutamyl transferase increased: subjects having the event ([1]; 30 mg, n = 12): 1 (8.3) N (%)
TEAE Headache: subjects having the event ([1]; 30 mg, n = 12): 1 (8.3) N (%)
TEAE Lipase increased: number of events ([1]; 30 mg, n = 12): 1
TEAE Lipase increased: subjects having the event ([1]; 30 mg, n = 12): 1 (8.3) N (%)
TEAE Musculoskeletal discomfort: number of events ([1]; 30 mg, n = 12): 1
TEAE Musculoskeletal discomfort: subjects having the event ([1]; 30 mg, n = 12): 1 (8.3) N (%)
TEAE Nausea: subjects having the event ([1]; 30 mg, n = 12): 1 (8.3) N (%)
TEAEs Gastrointestinal disorders Total: number of events ([1]; 30 mg, n = 12): 14
TEAEs Gastrointestinal disorders Total: subjects having the event ([1]; 30 mg, n = 12): 7 (58.3) N (%)
TEAEs Investigations Total: number of events ([1]; 30 mg, n = 12): 3
TEAEs Investigations Total: subjects having the event ([1]; 30 mg, n = 12): 2 (16.7) N (%)
TEAEs Musculoskeletal and connective tissue disorders Total: number of events ([1]; 30 mg, n = 12): 1
TEAEs Musculoskeletal and connective tissue disorders Total: subjects having the event ([1]; 30 mg, n = 12): 1 (8.3) N (%)
TEAEs Nervous system disorders Total: number of events ([1]; 30 mg, n = 12): 1
TEAEs Nervous system disorders Total: subjects having the event ([1]; 30 mg, n = 12): 1 (8.3) N (%)
TEAEs Renal and urinary disorders Total: number of events ([1]; 30 mg, n = 12): 1
TEAEs Renal and urinary disorders Total: subjects having the event ([1]; 30 mg, n = 12): 1 (8.3) N (%)
TEAEs Total: number of events ([1]; 30 mg, n = 12): 20
TEAEs Total: subjects having the event ([1]; 30 mg, n = 12): 9 (75.0) N (%)
TEAE Hemoglobinuria: subjects having the event ([1]; 30 mg, n = 12): 1 (8.3) N (%)
number of drug-related TEAEs ([1]; 40 mg once daily): 8
TEAE Arthropod bite: number of events ([1]; 40 mg, n = 12): 1
TEAE Arthropod bite: subjects having the event ([1]; 40 mg, n = 12): 1 (8.3) N (%)
TEAE Blood creatinine kinase increased: number of events ([1]; 40 mg, n = 12): 1
TEAE Blood creatinine kinase increased: subjects having the event ([1]; 40 mg, n = 12): 1 (8.3) N (%)
TEAE Fatigue: subjects having the event ([1]; 40 mg, n = 12): 3 (25.0) N (%)
TEAE Flatulence: subjects having the event ([1]; 40 mg, n = 12): 1 (8.3) N (%)
TEAE Headache: subjects having the event ([1]; 40 mg, n = 12): 1 (8.3) N (%)
TEAE Listless: subjects having the event ([1]; 40 mg, n = 12): 1 (8.3) N (%)
TEAE Sneezing: subjects having the event ([1]; 40 mg, n = 12): 1 (8.3) N (%)
TEAEs Gastrointestinal disorders Total: number of events ([1]; 40 mg, n = 12): 1
TEAEs Gastrointestinal disorders Total: subjects having the event ([1]; 40 mg, n = 12): 1 (8.3) N (%)
TEAEs General disorders and administration site conditions Total: number of events ([1]; 40 mg, n = 12): 3
TEAEs General disorders and administration site conditions Total: subjects having the event ([1]; 40 mg, n = 12): 3 (25.0) N (%)
TEAEs Injury, poisoning and procedural complications total: number of events ([1]; 40 mg, n = 12): 1
TEAEs Investigations Total: number of events ([1]; 40 mg, n = 12): 1
TEAEs Investigations Total: subjects having the event ([1]; 40 mg, n = 12): 1 (8.3) N (%)
TEAEs Nervous system disorders Total: number of events ([1]; 40 mg, n = 12): 2
TEAEs Nervous system disorders Total: subjects having the event ([1]; 40 mg, n = 12): 1 (8.3) N (%)
TEAEs Psychiatric disorders Total: number of events ([1]; 40 mg, n = 12): 1
TEAEs Psychiatric disorders Total: subjects having the event ([1]; 40 mg, n = 12): 1 (8.3) N (%)
TEAEs Renal and urinary disorders Total: number of events ([1]; 40 mg, n = 12): 2
TEAEs Renal and urinary disorders Total: subjects having the event ([1]; 40 mg, n = 12): 2 (16.7) N (%)
TEAEs Respiratory, thoracic and mediastinal disorders Total: number of events ([1]; 40 mg, n = 12): 1
TEAEs Total: number of events ([1]; 40 mg, n = 12): 12
TEAEs Total: subjects having the event ([1]; 40 mg, n = 12): 6 (50.0) N (%)
TEAE Hemoglobinuria: subjects having the event ([1]; 40 mg, n = 12): 2 (16.7) N (%)
number of drug-related TEAEs ([1]; 50 mg once daily): 16
TEAE Abdominal pain upper: number of events ([1]; 50 mg, n = 16): 2
TEAE Abdominal pain upper: subjects having the event ([1]; 50 mg, n = 16): 1 (6.3) N (%)
TEAE Dyspepsia: subjects having the event ([1]; 50 mg, n = 16): 1 (6.3) N (%)
TEAE Dysuria: subjects having the event ([1]; 50 mg, n = 16): 1 (6.3) N (%)
TEAE Epistaxis: subjects having the event ([1]; 50 mg, n = 16): 1 (6.3) N (%)
TEAE Flank pain: number of events ([1]; 50 mg, n = 16): 1
TEAE Flank pain: subjects having the event ([1]; 50 mg, n = 16): 1 (6.3) N (%)
TEAE Headache: subjects having the event ([1]; 50 mg, n = 16): 3 (18.8) N (%)
TEAE Hematuria: subjects having the event ([1]; 50 mg, n = 16): 1 (6.3) N (%)
TEAE Lipase increased: number of events ([1]; 50 mg, n = 16): 1
TEAE Lipase increased: subjects having the event ([1]; 50 mg, n = 16): 1 (6.3) N (%)
TEAE Nasopharyngitis: subjects having the event ([1]; 50 mg, n = 16): 4 (25.0) N (%)
TEAE Tenderness: subjects having the event ([1]; 50 mg, n = 16): 1 (6.3) N (%)
TEAEs Gastrointestinal disorders Total: number of events ([1]; 50 mg, n = 16): 3
TEAEs Gastrointestinal disorders Total: subjects having the event ([1]; 50 mg, n = 16): 2 (12.5) N (%)
TEAEs General disorders and administration site conditions Total: number of events ([1]; 50 mg, n = 16): 1
TEAEs General disorders and administration site conditions Total: subjects having the event ([1]; 50 mg, n = 16): 1 (6.3) N (%)
TEAEs Infections and infestations Total: number of events ([1]; 50 mg, n = 16): 4
TEAEs Infections and infestations Total: subjects having the event ([1]; 50 mg, n = 16): 4 (25.0) N (%)
TEAEs Investigations Total: number of events ([1]; 50 mg, n = 16): 1
TEAEs Investigations Total: subjects having the event ([1]; 50 mg, n = 16): 1 (6.3) N (%)
TEAEs Musculoskeletal and connective tissue disorders Total: number of events ([1]; 50 mg, n = 16): 1
TEAEs Musculoskeletal and connective tissue disorders Total: subjects having the event ([1]; 50 mg, n = 16): 1 (6.3) N (%)
TEAEs Nervous system disorders Total: number of events ([1]; 50 mg, n = 16): 3
TEAEs Nervous system disorders Total: subjects having the event ([1]; 50 mg, n = 16): 3 (18.8) N (%)
TEAEs Renal and urinary disorders Total: number of events ([1]; 50 mg, n = 16): 8
TEAEs Renal and urinary disorders Total: subjects having the event ([1]; 50 mg, n = 16): 6 (37.5) N (%)
TEAEs Respiratory, thoracic and mediastinal disorders Total: number of events ([1]; 50 mg, n = 16): 1
TEAEs Total: number of events ([1]; 50 mg, n = 16): 22
TEAEs Total: subjects having the event ([1]; 50 mg, n = 16): 10 (62.5) N (%)
TEAE Hemoglobinuria: subjects having the event ([1]; 50 mg, n = 16): 5 (31.3) N (%)
tolerability ([1]; 30–50 mg once daily over 14 consecutive days): well tolerated
deaths or serious AEs ([1]; single and multiple doses (SAD and MAD)): no deaths or serious AEs
overall number of drug-related TEAEs ([1]; whole MAD study, 52 subjects including placebo): 53
overall number of TEAEs ([1]; whole MAD study, 52 subjects including placebo, mild or moderate intensity): 79
Correlation coefficient IIV CL/F and IIV V1/F ([2]; base model): 0.387
Exponential residual error ([2]; base model): 41.6 %CV
V1/F (volume in central compartment), population estimate ([2]; base model): 2.98 L
V2/F (volume in peripheral compartment), population estimate ([2]; base model): 6.31 L
ka (absorption rate), population estimate ([2]; base model): 0.15 h⁻¹
CL/F (apparent total clearance), population estimate ([2]; base model, fasted SAD and MAD data without pre-dosing): 4.47 mL/min
k12 (inter-compartmental rate constant) ([2]; base model, derived, Eq. 2): 0.124 h⁻¹
k21 (inter-compartmental rate constant) ([2]; base model, derived, Eq. 3): 0.0584 h⁻¹
IIV on CL/F [2, 3]: 20.8 %CV
IIV on V1/F [2, 3]: 49.4 %CV
half-life ([2]; human, plasma, oral): 166 min
half-life ([2]; male, human, plasma, oral): 1990 min
k el ([2]; male, human, plasma, oral): 2.5e-05 s⁻¹
